{
  "source": "ChEMBL document CHEMBL1157586",
  "about": "(Bioorg Med Chem, 2010)",
  "key": {"[1]": {"biological_target": "Serine/threonine-protein kinase PAK 4 (Homo sapiens, UniProt O96013)", "sequence (O96013 whole entry)": "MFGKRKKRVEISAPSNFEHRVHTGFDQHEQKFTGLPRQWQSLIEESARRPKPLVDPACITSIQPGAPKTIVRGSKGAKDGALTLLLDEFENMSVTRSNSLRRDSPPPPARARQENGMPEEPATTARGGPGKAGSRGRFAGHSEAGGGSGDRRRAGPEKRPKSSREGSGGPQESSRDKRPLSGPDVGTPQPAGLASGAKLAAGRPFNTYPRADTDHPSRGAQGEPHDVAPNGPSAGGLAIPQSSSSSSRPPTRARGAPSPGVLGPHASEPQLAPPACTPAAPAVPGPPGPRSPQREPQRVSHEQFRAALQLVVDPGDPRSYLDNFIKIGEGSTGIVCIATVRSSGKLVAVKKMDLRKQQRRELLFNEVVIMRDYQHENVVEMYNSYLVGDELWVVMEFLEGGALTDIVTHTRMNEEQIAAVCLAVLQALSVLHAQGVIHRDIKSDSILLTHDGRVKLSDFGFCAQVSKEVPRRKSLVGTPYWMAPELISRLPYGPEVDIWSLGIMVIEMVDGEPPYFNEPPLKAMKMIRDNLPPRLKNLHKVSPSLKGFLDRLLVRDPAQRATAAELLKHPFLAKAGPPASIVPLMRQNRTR", "assay": "Inhibition of PAK4 by scintillation proximity assay"}, "[2]": {"biological_target": "Tyrosine-protein kinase JAK2 (Homo sapiens, UniProt O60674)", "sequence (O60674 whole entry)": "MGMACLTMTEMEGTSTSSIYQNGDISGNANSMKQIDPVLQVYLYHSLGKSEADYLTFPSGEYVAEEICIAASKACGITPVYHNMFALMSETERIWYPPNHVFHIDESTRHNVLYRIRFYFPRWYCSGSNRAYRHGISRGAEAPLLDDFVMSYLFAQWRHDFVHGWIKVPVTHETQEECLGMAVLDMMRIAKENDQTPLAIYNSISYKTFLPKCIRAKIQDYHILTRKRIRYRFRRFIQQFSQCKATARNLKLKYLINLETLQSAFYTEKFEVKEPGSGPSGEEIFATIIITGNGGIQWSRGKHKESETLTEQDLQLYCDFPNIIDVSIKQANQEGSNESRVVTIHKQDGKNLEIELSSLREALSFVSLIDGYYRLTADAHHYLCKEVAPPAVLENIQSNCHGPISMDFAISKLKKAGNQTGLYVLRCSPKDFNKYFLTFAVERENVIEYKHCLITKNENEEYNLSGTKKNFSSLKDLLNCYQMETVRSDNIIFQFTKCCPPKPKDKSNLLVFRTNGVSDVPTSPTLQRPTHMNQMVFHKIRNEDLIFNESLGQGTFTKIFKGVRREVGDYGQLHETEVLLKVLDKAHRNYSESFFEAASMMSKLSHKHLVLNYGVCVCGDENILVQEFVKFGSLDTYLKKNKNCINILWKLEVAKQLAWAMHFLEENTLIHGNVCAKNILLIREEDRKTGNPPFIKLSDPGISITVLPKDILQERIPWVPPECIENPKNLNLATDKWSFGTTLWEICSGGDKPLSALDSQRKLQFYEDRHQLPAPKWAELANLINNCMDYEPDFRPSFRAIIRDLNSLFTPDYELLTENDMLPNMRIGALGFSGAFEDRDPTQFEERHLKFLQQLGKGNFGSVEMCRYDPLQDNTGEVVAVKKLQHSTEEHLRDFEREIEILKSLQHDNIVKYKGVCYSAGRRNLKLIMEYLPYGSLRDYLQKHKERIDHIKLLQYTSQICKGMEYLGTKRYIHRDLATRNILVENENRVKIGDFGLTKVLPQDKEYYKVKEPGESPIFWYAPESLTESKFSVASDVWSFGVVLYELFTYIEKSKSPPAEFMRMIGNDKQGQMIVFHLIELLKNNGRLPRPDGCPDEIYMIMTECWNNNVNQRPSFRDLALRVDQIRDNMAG", "assay": "Inhibition of JAK2 by scintillation proximity assay"}, "Mus musculus [3]": {"system": "Mus musculus", "assay": "Toxicity in BALB/c nu/nu mouse assessed as body weight reduction at 10 to 30 mg/kg, iv QD for 10 consecutive days measured post last dose", "format": "organism-based", "design": "dose 10-30 mg/kg, route intravenous; scale not given: the % may be the effect or the level left", "settings": "in vivo", "how_it_was_run": "(§1)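 Tumour-bearing nude mice were dosed iv once daily for 10 consecutive days, with compound dissolved in 5% dextrose; vehicle-treated mice served as controls. Doses were 10, 20 and 30 mg/kg in the A2780 model (starting day 8), and 10 and 20 mg/kg in the HCT-116 and BX-PC3 models. Body weight change was compared with controls, and gross autopsy was performed.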"}, "[4]": {"biological_target": "Protein kinase C alpha type (Homo sapiens, UniProt P17252)", "assay": "Inhibition of PKCalpha by scintillation proximity assay"}, "[5]": {"biological_target": "Receptor-type tyrosine-protein kinase FLT3 (Homo sapiens, UniProt P36888)", "assay": "Inhibition of FLT3 by scintillation proximity assay"}, "[6]": {"biological_target": "Inhibitor of nuclear factor kappa-B kinase subunit beta (Homo sapiens, UniProt O14920)", "assay": "Inhibition of IKK2 by scintillation proximity assay"}, "Aurora kinase B": {"biological_target": "Aurora kinase B (Homo sapiens, UniProt Q96GD4)", "assay": "Inhibition of Aurora B by scintillation proximity assay"}, "[7]": {"biological_target": "Cyclin-dependent kinase 7/ cyclin H (Homo sapiens, UniProt P50613)", "assay": "Inhibition of CDK7/cyclin H by scintillation proximity assay", "format": "protein-complex assay"}, "[8]": {"biological_target": "MAP kinase-activated protein kinase 2 (Homo sapiens, UniProt P49137)", "assay": "Inhibition of MAPKAPK2 by scintillation proximity assay"}, "[9]": {"biological_target": "Insulin-like growth factor 1 receptor (Homo sapiens, UniProt P08069)", "assay": "Inhibition of IGF1R by scintillation proximity assay"}, "[10]": {"biological_target": "Vascular endothelial growth factor receptor 3 (Homo sapiens, UniProt P35916)", "sequence (P35916 whole entry)": "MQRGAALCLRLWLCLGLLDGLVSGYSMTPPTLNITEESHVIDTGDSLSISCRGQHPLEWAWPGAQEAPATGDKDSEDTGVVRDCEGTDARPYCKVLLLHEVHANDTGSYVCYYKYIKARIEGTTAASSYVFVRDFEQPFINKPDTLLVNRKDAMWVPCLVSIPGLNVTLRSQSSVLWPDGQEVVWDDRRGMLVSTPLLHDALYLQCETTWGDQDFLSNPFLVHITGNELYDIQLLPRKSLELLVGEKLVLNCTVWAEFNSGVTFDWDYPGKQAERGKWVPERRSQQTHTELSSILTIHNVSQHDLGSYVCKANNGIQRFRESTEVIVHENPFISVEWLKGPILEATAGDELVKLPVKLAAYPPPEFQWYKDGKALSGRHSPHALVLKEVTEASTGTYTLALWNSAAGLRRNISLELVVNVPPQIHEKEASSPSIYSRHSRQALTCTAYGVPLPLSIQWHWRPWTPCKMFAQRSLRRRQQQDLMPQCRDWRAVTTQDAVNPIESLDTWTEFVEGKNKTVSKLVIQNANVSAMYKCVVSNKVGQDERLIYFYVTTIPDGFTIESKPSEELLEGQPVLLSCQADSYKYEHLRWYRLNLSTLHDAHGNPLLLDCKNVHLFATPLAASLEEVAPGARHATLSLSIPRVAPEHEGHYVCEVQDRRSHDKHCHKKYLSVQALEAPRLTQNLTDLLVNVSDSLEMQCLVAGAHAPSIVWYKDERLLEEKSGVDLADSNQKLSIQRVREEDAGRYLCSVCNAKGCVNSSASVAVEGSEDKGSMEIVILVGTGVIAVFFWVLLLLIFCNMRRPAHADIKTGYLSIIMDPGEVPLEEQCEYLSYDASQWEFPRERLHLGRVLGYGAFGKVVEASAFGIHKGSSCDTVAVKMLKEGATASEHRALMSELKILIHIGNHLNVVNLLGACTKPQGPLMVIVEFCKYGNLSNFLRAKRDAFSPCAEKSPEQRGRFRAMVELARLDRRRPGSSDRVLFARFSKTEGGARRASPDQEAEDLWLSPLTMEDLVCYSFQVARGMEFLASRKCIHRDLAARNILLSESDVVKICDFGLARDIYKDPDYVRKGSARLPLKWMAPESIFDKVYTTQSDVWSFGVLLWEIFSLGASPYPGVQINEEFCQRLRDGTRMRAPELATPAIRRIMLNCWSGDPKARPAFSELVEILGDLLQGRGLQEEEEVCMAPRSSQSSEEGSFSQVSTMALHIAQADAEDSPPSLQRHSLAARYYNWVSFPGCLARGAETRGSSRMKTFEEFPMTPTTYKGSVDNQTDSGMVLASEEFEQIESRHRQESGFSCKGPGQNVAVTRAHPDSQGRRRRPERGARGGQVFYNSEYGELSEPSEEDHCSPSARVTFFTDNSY", "assay": "Inhibition of VEGFR3 by scintillation proximity assay"}, "[11]": {"assay": "Clearance in nu/nu mouse at 10 mg/kg, iv", "format": "ADME, organism-based", "design": "dose 10 mg/kg, route intravenous", "settings": "in vivo", "how_it_was_run": "(§2)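 Healthy nude mice given 10 mg/kg iv as the hydrochloride salt in 5% dextrose solution. Six mice in total, three per leg (iv and oral). Saphenous-vein blood taken predose and at 0.083, 0.5, 1, 6 and 24 h after iv dosing. Plasma separated by centrifugation (10,000g, 3 min, 4 °C) and stored at -80 °C until analysis.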"}, "[12]": {"biological_target": "Cyclin-dependent kinase 5/CDK5 activator 1 (Homo sapiens, UniProt Q00535)", "assay": "Inhibition of CDK5/p25 by scintillation proximity assay", "format": "protein-complex assay"}, "[13]": {"assay": "AUC in nu/nu mouse at 10 mg/kg, iv", "format": "ADME, organism-based", "design": "dose 10 mg/kg, route intravenous", "settings": "plasma", "how_it_was_run": "as §2"}, "[14]": {"assay": "Cmax in nu/nu mouse at 10 mg/kg, iv", "format": "ADME, organism-based", "design": "dose 10 mg/kg, route intravenous", "settings": "in vivo", "how_it_was_run": "as §2"}, "[15]": {"biological_target": "Fibroblast growth factor receptor 1 (Homo sapiens, UniProt P11362)", "assay": "Inhibition of FGFR1 by scintillation proximity assay"}, "[16]": {"biological_target": "Serine/threonine-protein kinase Nek6 (Homo sapiens, UniProt Q9HC98)", "assay": "Inhibition of NEK6 by scintillation proximity assay"}, "[17]": {"biological_target": "Serine/threonine-protein kinase Chk1 (Homo sapiens, UniProt O14757)", "sequence (O14757 whole entry)": "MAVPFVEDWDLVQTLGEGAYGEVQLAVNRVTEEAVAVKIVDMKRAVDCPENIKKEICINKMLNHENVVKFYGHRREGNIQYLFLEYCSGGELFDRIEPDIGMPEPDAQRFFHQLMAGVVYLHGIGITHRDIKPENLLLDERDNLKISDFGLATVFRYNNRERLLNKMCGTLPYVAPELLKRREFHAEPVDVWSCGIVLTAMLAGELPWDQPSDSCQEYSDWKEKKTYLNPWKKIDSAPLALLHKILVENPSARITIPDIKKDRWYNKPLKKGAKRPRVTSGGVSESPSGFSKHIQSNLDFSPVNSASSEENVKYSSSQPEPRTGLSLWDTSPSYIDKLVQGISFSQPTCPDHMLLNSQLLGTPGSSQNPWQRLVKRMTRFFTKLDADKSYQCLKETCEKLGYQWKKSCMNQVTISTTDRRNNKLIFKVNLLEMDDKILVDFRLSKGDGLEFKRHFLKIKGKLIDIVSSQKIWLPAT", "assay": "Inhibition of CHK1 by scintillation proximity assay"}, "[18]": {"biological_target": "Mitogen-activated protein kinase 14 (Homo sapiens, UniProt Q16539)", "sequence (Q16539 whole entry)": "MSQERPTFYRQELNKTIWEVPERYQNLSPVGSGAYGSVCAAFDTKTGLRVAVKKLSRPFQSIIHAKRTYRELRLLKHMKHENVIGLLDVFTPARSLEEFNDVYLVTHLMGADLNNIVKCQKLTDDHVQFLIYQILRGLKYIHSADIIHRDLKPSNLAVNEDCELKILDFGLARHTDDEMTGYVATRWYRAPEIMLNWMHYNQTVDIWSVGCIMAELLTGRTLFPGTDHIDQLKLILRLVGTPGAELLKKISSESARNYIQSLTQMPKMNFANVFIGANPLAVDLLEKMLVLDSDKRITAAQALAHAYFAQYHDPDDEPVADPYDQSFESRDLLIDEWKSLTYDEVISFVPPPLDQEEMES", "assay": "Inhibition of p38alpha"}, "CYP3A4": {"biological_target": "CYP3A4 (Homo sapiens, UniProt P08684)", "assay": "Inhibition of human CYP3A4 assessed as residual activity at 10 uM", "format": "ADME", "settings": "read-out: Activity"}, "[19]": {"assay": "Solubility in 5% dextrose solution", "format": "physicochemical"}, "Aurora kinase A": {"biological_target": "Aurora kinase A (Homo sapiens, UniProt O14965)", "sequence (O14965 whole entry)": "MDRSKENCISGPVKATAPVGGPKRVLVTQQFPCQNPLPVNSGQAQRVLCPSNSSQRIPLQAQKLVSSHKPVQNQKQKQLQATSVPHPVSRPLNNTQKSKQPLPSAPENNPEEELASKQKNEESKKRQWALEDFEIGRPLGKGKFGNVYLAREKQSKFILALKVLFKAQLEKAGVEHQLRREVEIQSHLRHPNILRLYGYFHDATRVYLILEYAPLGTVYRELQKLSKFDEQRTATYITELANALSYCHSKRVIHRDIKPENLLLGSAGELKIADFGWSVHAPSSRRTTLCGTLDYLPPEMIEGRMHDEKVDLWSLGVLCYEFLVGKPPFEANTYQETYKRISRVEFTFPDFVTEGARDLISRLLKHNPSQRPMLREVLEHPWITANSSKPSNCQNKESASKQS", "assay": "Inhibition of Aurora A by scintillation proximity assay"}, "[20]": {"biological_target": "Cyclin-dependent kinase 1/cyclin B1 (Homo sapiens, UniProt P06493)", "assay": "Inhibition of CDK1/cyclin B", "format": "protein-complex assay"}, "[21]": {"biological_target": "Cell division cycle 7-related protein kinase (Homo sapiens, UniProt O00311)", "assay": "Inhibition of CDC7 by scintillation proximity assay"}, "[22]": {"biological_target": "Serine/threonine-protein kinase PLK1 (Homo sapiens, UniProt P53350)", "assay": "Inhibition of PLK1"}, "[23]": {"biological_target": "RAC-alpha serine/threonine-protein kinase (Homo sapiens, UniProt P31749)", "assay": "Inhibition of AKT1"}, "[24]": {"biological_target": "Cyclin-dependent kinase 4/cyclin D1 (Homo sapiens, UniProt P11802)", "assay": "Inhibition of CDK4/cyclin D1 by scintillation proximity assay", "format": "protein-complex assay"}, "[25]": {"biological_target": "ALK tyrosine kinase receptor (Homo sapiens, UniProt Q9UM73)", "assay": "Inhibition of ALK by scintillation proximity assay"}, "[26]": {"biological_target": "cAMP-dependent protein kinase catalytic subunit alpha (Homo sapiens, UniProt P17612)", "assay": "Inhibition of PKAalpha by scintillation proximity assay"}, "Mus musculus [27]": {"system": "Mus musculus", "assay": "Toxicity in BALB/c nu/nu mouse at 10 to 30 mg/kg, iv QD for 10 consecutive days measured post last dose", "format": "organism-based", "design": "dose 10-30 mg/kg, route intravenous", "settings": "in vivo", "how_it_was_run": "as §1"}, "[28]": {"assay": "Half life in nu/nu mouse at 10 mg/kg, iv", "format": "ADME, organism-based", "design": "dose 10 mg/kg, route intravenous", "settings": "in vivo", "how_it_was_run": "as §2"}, "[29]": {"assay": "Solubility at pH 7", "format": "physicochemical", "settings": "buffer"}, "[30]": {"biological_target": "High affinity nerve growth factor receptor (Homo sapiens, UniProt P04629)", "assay": "Inhibition of TRKA"}, "[31]": {"assay": "Plasma protein binding in human by HPLC analysis", "format": "ADME, cell-free", "settings": "read-out: PPB (converted)"}, "[32]": {"biological_target": "Glycogen synthase kinase-3 beta (Homo sapiens, UniProt P49841)", "sequence (P49841 whole entry)": "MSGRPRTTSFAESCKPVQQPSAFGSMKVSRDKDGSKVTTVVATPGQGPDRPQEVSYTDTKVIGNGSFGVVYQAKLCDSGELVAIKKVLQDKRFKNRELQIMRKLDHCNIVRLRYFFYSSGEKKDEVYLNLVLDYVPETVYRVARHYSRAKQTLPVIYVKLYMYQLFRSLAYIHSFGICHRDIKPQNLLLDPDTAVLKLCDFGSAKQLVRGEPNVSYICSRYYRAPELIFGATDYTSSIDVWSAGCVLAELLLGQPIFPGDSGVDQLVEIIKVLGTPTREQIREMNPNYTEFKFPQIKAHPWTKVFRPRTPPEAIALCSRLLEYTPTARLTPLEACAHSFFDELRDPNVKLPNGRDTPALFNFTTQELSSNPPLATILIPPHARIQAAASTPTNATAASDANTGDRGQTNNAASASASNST", "assay": "Inhibition of GSK3-beta by scintillation proximity assay"}, "[33]": {"assay": "Volume of distribution at steady state in nu/nu mouse at 10 mg/kg, iv", "format": "ADME, organism-based", "design": "dose 10 mg/kg, route intravenous", "settings": "in vivo, read-out: Vdss", "how_it_was_run": "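Healthy nude mice received a single 10 mg/kg iv dose as the hydrochloride salt in 5% dextrose; six mice were used in total across the iv and oral legs. Saphenous-vein blood was drawn predose and at 0.083, 0.5, 1, 6 and 24 h. Samples were spun at 10,000g for 3 min at 4 °C, and plasma was stored at −80 °C until analysis.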"}},
  "data": [
    {"smiles": "CC(C)CC(=O)Nc1[nH]nc2c1CN(C(=O)C1CCN(C)CC1)C2(C)C", "note": "[PHA-793887]", "values": [
      {"measurement": "IC50", "setting": "[1]", "value": "> 10", "unit": "µM"},
      {"measurement": "IC50", "setting": "[2]", "value": "> 10", "unit": "µM"},
      {"measurement": "Activity", "setting": "Mus musculus [3]", "value": "< 10", "unit": "%"},
      {"measurement": "IC50", "setting": "[4]", "value": "> 10", "unit": "µM"},
      {"measurement": "IC50", "setting": "[5]", "value": "> 10", "unit": "µM"},
      {"measurement": "IC50", "setting": "[6]", "value": "> 10", "unit": "µM"},
      {"measurement": "IC50", "setting": "Aurora kinase B", "value": "> 10", "unit": "µM"},
      {"measurement": "IC50", "setting": "[7]", "value": 0.01, "unit": "µM"},
      {"measurement": "IC50", "setting": "[8]", "value": "> 10", "unit": "µM"},
      {"measurement": "IC50", "setting": "[9]", "value": "> 10", "unit": "µM"},
      {"measurement": "IC50", "setting": "[10]", "value": "> 10", "unit": "µM"},
      {"measurement": "clearance", "setting": "[11]", "value": 23.9, "unit": "mL/min/kg"},
      {"measurement": "IC50", "setting": "[12]", "value": 0.005, "unit": "µM"},
      {"measurement": "AUC", "setting": "[13]", "value": 19.2, "unit": "µM·h"},
      {"measurement": "Cmax", "setting": "[14]", "value": 36.5, "unit": "µM"},
      {"measurement": "IC50", "setting": "[15]", "value": "> 10", "unit": "µM"},
      {"measurement": "IC50", "setting": "[16]", "value": "> 10", "unit": "µM"},
      {"measurement": "IC50", "setting": "[17]", "value": "> 10", "unit": "µM"},
      {"measurement": "IC50", "setting": "[18]", "value": "> 10", "unit": "µM"},
      {"measurement": "activity at 10 µM", "setting": "CYP3A4", "value": 91, "unit": "%"},
      {"measurement": "solubility", "setting": "[19]", "value": 10000, "unit": "µg/mL"},
      {"measurement": "IC50", "setting": "Aurora kinase A", "value": "> 10", "unit": "µM"},
      {"measurement": "IC50", "setting": "[20]", "value": 0.06, "unit": "µM"},
      {"measurement": "IC50", "setting": "[21]", "value": "> 10", "unit": "µM"},
      {"measurement": "IC50", "setting": "[22]", "value": "> 10", "unit": "µM"},
      {"measurement": "IC50", "setting": "[23]", "value": "> 10", "unit": "µM"},
      {"measurement": "IC50", "setting": "[24]", "value": 0.062, "unit": "µM"},
      {"measurement": "IC50", "setting": "[25]", "value": "> 10", "unit": "µM"},
      {"measurement": "IC50", "setting": "[26]", "value": "> 10", "unit": "µM"},
      {"measurement": "Activity", "setting": "Mus musculus [27]", "value": "Non-toxic"},
      {"measurement": "half-life", "setting": "[28]", "value": 4.1, "unit": "h"},
      {"measurement": "solubility", "setting": "[29]", "value": "> 225", "unit": "µM"},
      {"measurement": "IC50", "setting": "[30]", "value": "> 10", "unit": "µM"},
      {"measurement": "fraction unbound", "setting": "[31]", "value": 0.46},
      {"measurement": "IC50", "setting": "[32]", "value": 0.079, "unit": "µM"},
      {"measurement": "Vd", "setting": "[33]", "value": 1.36, "unit": "L/kg"}
    ]}
  ]
}
